High-throughput results deposited in PubChem by Sanford-Burnham Center for Chemical Genomics.
Compounds with a hit are over-represented: about 1.7% of the library has one in this group of screens.
DNMT1 inh: DNMT1 (human) enzyme inhibition; P26358; DNMT1 molecular beacon, Hinp1I cleavage, fluorescence; inhibition (reported as % activation of signal), % at 10 µM; actives 0.83% (n = 360,000); AID 588458; in the data active means inhibition above about 50%
Target sequence (P26358 504-1616 limits assumed): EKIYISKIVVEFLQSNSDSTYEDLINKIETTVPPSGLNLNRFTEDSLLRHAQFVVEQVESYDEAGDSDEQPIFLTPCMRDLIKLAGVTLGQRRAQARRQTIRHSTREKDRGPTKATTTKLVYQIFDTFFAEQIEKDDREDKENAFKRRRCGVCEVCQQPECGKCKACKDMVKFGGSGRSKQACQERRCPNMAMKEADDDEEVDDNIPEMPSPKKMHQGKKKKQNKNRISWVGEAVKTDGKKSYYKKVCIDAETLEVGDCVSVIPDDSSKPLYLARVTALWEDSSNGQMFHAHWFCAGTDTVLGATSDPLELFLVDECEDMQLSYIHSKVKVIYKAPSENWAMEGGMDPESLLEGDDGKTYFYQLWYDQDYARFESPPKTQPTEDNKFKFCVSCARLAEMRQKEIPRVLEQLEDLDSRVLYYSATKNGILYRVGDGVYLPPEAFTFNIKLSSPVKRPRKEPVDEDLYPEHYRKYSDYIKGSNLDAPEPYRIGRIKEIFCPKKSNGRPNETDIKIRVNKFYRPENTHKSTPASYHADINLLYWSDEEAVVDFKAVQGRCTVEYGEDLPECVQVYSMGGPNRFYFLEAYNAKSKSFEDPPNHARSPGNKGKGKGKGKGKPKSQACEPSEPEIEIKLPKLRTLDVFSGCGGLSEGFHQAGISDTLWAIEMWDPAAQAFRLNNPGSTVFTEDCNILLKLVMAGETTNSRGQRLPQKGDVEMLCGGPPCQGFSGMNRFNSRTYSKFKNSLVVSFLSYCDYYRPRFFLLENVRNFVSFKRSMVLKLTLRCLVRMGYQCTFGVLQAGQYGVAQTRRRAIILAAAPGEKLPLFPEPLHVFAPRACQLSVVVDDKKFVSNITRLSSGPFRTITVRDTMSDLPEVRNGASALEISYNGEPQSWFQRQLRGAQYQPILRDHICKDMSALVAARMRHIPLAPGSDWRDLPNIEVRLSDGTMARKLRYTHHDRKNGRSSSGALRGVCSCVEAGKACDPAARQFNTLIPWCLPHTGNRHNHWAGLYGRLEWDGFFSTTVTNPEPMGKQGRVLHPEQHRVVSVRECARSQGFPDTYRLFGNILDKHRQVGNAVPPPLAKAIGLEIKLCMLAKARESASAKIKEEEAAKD
Scp1 inh: blocks human Scp-1 phosphatase activity; Q9GZU7; Recombinant Scp1, phosphopeptide, malachite green phosphate absorbance; inhibition, % at 20 µM; actives 0.88% (n = 340,000); AID 493091;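 active means inhibition above about 50% at 20 µM, limit read from the data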;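 further: plate controls were DMSO wells with enzyme for no effect and wells lacking enzyme for full effect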
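System: truncated SCP-1 phosphatase (76-261aa); medium: Tris acetate buffer pH 5.5 with MgCl2 and Tween-20; incubation: 45 min room-temperature reaction, 5 min colour, 30 min stabiliser; compound: single 20 µM dose, 1% DMSO; reagent: Phosphorylated 17-residue peptide substrate; read-out: % inhibition at 20 µM; technique: colorimetric free-phosphate detection, absorbance 630 nm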
STEP block: inhibitors of human striatal-enriched phosphatase STEP. P54829. recombinant STEP, OMFP fluorogenic substrate, fluorescence. inhibition, % at 20 µM. actives 0.25% (n = 360,000). AID 588621;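 active means inhibition at 20 µM, scaled per plate between control wells, above about 37%, limit read from the data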;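 further: 0% = DMSO with enzyme and substrate and 100% = substrate only without enzyme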
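medium = Bis-Tris buffer pH 6.0, 2.5 mM DTT, 0.005% Tween 20 | test system = STEP (striatal-enriched tyrosine phosphatase) enzyme, cell-free | measure = normalized % inhibition | compound dosing = 20 µM, 1% DMSO | also added = 25 µM OMFP | schedule = reaction 20 min, ambient temperature | measured by = fluorescence read at 480 nm ex / 540 nm em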
LMPTP block: LMPTP (human) inhibition; recombinant LMPTP-A, OMFP fluorogenic substrate, fluorescence intensity; inhibition, % at 20 µM; actives 0.22% (n = 360,000); AID 651560;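 active means compounds that cut the enzyme signal by at least half of the control window in the single-dose screen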;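 further: plate controls were DMSO wells with enzyme plus substrate for no effect and substrate without enzyme for full effect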
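test system = LMPTP-A | amount = 0.625 nM LMPTP-A final | reagent = fluorogenic phosphatase substrate OMFP at 400 µM final | incubation = 50 min at room temperature | benchmarks = no-enzyme low control, uninhibited high control | medium = Bis-Tris pH 6.0, DTT, detergent | signal = fluorescence intensity of OMFP turnover product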
SUMO1 PPI mod: SUMO1-SIM interaction modulation; actives 0.33% (n = 360,000); AID 602429; SUMO1 binding to a labelled peptide, TR-FRET, 1 h; inhibition, % at 20 µM; in the data active means inhibition above about 37%
Scp-1 conf: Scp-1 (human) inhibition, single-dose confirmed; inhibition, % at 20 µM; recombinant SCP-1 catalytic domain, phosphate release, malachite green absorbance; shares compounds with Scp1 inh; AID 540281; actives 61% (n = 2,500);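 further: plate controls were DMSO with enzyme for no effect and buffer wells lacking enzyme for full effect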
Scp-1 MG ctr: interferes with malachite green readout, flagging false Scp-1 hits; Colorimetric interference counterscreen, malachite green absorbance 630 nm; AID 540313; apparent inhibition (interference), % at 20 µM; 2,500 tested, under 10 active; shares compounds with Scp1 inh;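 further: compounds added after enzyme reaction finished so only phosphate colour detection is probed; plate controls were DMSO wells with completed Scp-1 reaction for no effect and substrate wells lacking enzyme for full effect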
Scp1 DSF: validation of human Scp-1 inhibitors by thermal shift binding; shares compounds with Scp1 inh; AID 540329; thermal shift relative to vanadate control, % at 40 µM; actives 25% (n = 1,500); Recombinant SCP1, Sypro Orange thermal shift Tm;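 active means substances whose mean melting-temperature shift, as a percentage of the reference inhibitor's shift, reaches about 5.3%, limit read from the data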;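 further: 0% = Tm of DMSO wells and 100% = Tm with sodium orthovanadate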
Beacon interf DR: counter-screen for DNMT1 inhibitors: spectral interference, dose response; shares compounds with DNMT1 inh; molecular beacon fluorescence; IC50, µM; 200 tested, under 10 active; AID 602382; call rule not given here
DNMT1 confirm: confirmation of human DNMT1 inhibitors; shares compounds with DNMT1 inh; DNMT1 molecular beacon HinP1I cleavage, fluorescence; inhibition, % at 10 µM; actives 8% (n = 2,300); AID 602385;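 active means average inhibition of at least 30% in the single-concentration confirmation test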
Beacon interf: beacon fluorescence artifact counter-screen | activation (fluorescence interference), % at 10 µM | shares compounds with DNMT1 inh | DNMT1 molecular beacon spectral interference counterscreen, fluorescence 485/520 | actives 1% (n = 2,300);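 active means activation of at least 30% at 10 µM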;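 further: DNMT1 catalytic domain with a HinP1I cleavage step and a FAM/dabcyl DNA beacon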
* hit, by the source's call; / = not tested or not shown.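 How the source made its calls, unless noted: active means inhibition of at least 30% at 20 µM; inactive means the rest.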

SMILES | DNMT1 inh | Scp1 inh | STEP block | LMPTP block | SUMO1 PPI mod | Scp-1 conf | Scp-1 MG ctr | Scp1 DSF | DNMT1 confirm | Beacon interf | others
O=C(Cc1ccc(S(=O)(=O)N2CCOCC2)s1)NCC1CCCCC1 | 3 | 20 | 1 | 2 | 3 | / | / | / | / | /
O=C(c1ccco1)N1CCN(C(=O)c2ccc(-c3ccc([N+](=O)[O-])cc3)o2)CC1 | 63* | 90* | 11 | 46 | 74* | 8 | -19 | / | 4 | 3
Cc1ccc(S(=O)(=O)N2CCN(C(=O)c3ccccc3)CC2)cc1 | 2 | -9 | 1 | -1 | 1 | / | / | / | / | /
O=C(OCc1cc(=O)n2c(n1)sc1ccccc12)c1cccc(O)c1 | 98* | 79* | 0 | 8 | 12 | 58* | -19 | 5 | 23 | 5
CC1CCN(Cc2c(O)ccc3c2O/C(=C\c2ccco2)C3=O)CC1 | 47 | 14 | 3 | 10 | 25 | / | / | / | / | /
COc1cc(NC(=O)C(C)N2CCN(C(=O)C3CC3)CC2)cc(OC)c1 (stereo not drawn) | 3 | -5 | 1 | -1 | 3 | / | / | / | / | /
CC(C)c1ccc(NS(=O)(=O)c2ccc3c(c2)oc(=O)n3C)cc1 | -1 | -13 | 0 | 1 | 4 | -20 | -23 | / | / | /
O=C(NCc1ccco1)c1c2c(nc3ccccc13)CCC2 | 84* | 66* | 2 | 28 | 12 | 51* | -18 | 8.3* | 3 | 3
O=C(NCCc1ccccc1)c1ccc(=O)oc1 | 2 | -2 | 1 | -1 | -7 | / | / | / | / | /
O=C(O)C1Nc2c(C(F)(F)F)ccc(Cl)c2C2C=CCC12 (stereo not drawn) | 7 | 2 | 3 | -1 | -2 | / | / | / | / | /
O=C1CC(=O)NC(SCC(=O)Nc2ccccc2[N+](=O)[O-])=N1 | 64* | 77* | 21 | 7 | 12 | 67* | -12 | 13* | 33* | 3 | Beacon interf DR=>99
Cc1c(C(=O)O)cccc1-c1ccc(/C=N/n2cnnc2)o1 | 58* | 67* | 27 | 1 | -6 | 37* | -15 | -18 | 7 | 0
O=C(CNC(=O)c1cccc(OC(F)F)c1)OCc1cc(=O)n2cc(Br)ccc2n1 | 108* | 61* | 0 | 11 | -19 | 58* | -10 | 3 | 3 | 6
C=CCNC(=S)N1CCN(c2cc3c(cc2F)c(=O)c(C(=O)O)cn3CC)CC1 | -1 | -18 | 1 | 19 | 7 | / | / | / | / | /
CCOC(=O)c1ccccc1NC(=O)COC(=O)C(CC)Oc1ccccc1 (stereo not drawn) | 5 | / | 2 | -4 | -18 | / | / | / | / | /
O=c1[nH]c(CSc2nnc(Nc3ccccc3)s2)nc2ccccc12 | 14 | -8 | -1 | 0 | -3 | / | / | / | / | /
Cc1cccc(NC(=O)Cn2c(O)c(N=NC(=O)c3ccccc3O)c3ccccc32)c1 | 88* | 88* | 36 | 35 | -8 | 86* | -8 | 4 | 15 | -3
O=C(COC(=O)c1cccc(-n2cnnn2)c1)c1ccc(Br)cc1 | -2 | -7 | 0 | 1 | -2 | / | / | / | / | /
CCCn1c(=O)c2sccc2n2c(CCCC(=O)NCc3ccco3)nnc12 | 77* | 69* | 17 | 2 | 8 | 54* | -9 | -5 | 1 | 2
CC(=O)Oc1cccc2c1C(=O)c1c(OC(C)=O)cc(C(=O)O)cc1C2=O | -19 | -6 | -1 | 1 | -17 | / | / | / | / | /
O=C(Nc1ccc(S(=O)(=O)N2CCOCC2)cc1)c1ccc([N+](=O)[O-])cc1Cl | -1 | -11 | 0 | 1 | -30 | / | / | / | / | /
COc1ccc2c(c1)C(=NNC(=O)c1ccccn1)c1cc(OC)ccc1-2 | 88* | 81* | 31 | 29 | 10 | 62* | -13 | 0 | 2 | -3
C=CCOc1ccc(C=NNc2ccc(S(=O)(=O)Nc3ccccc3C(=O)O)cc2[N+](=O)[O-])cc1OC | 90* | 71* | 100* | 100* | 69* | 82* | -19 | 15* | 110* | -12 | Beacon interf DR=>99
O=C(O)/C(=C/c1ccco1)NC(=O)c1ccccc1 | 67* | 75* | 5 | -1 | 4 | 42* | -22 | -15 | 2 | 3
COc1cccc(CC(=O)OC(C)C(=O)Nc2ncc(Cl)cc2Cl)c1 (stereo not drawn) | 3 | -3 | 0 | -1 | -5 | / | / | / | / | /
SMILES | DNMT1 inh | Scp1 inh | STEP block | LMPTP block | SUMO1 PPI mod | Scp-1 conf | Scp-1 MG ctr | Scp1 DSF | DNMT1 confirm | Beacon interf | others
Cc1ccc(S(=O)(=O)/N=C2/NC(=O)/C(=C/c3ccc(Br)o3)S2)cc1 | 85* | 56* | 8 | 3 | 27 | 54* | -28 | 14* | 8 | -1
Cn1c(N)c(C(=O)COC(=O)c2cc(-c3ccco3)nc3ccccc23)c(=O)n(C)c1=O | 110* | 73* | 8 | 62* | 31 | 67* | -14 | 15* | 31* | 0 | Beacon interf DR=>99
Cc1ccc(NCCCn2ccc(NC(=O)OCc3ccccc3)nc2=O)cc1C | -1 | 12 | -1 | 1 | 3 | / | / | / | / | /
CN(CC(=O)Nc1cccc(F)c1)C(=O)c1ccc2c(c1)CC(c1ccccc1)OC2=O (stereo not drawn) | 2 | -2 | -3 | 0 | 2 | / | / | / | / | /
CSC1=N/C(=C\c2ccc(Br)o2)C(=O)S1 | 101* | 84* | 23 | 24 | 14 | 53* | -22 | 5 | -2 | 0
COc1ccccc1NC(=O)CSc1nnc(C)s1 | -1 | 1 | 4 | 0 | 0 | / | / | / | / | /
O=C(Nc1sc2c(c1C(=O)O)CCC2)c1ccccc1 | 82* | 58* | 23 | 9 | 10 | 54* | -15 | 6.6* | 0 | 7
COc1cc(C=C2C(=O)C=CC2=O)ccc1O | / | / | / | 6 | 18 | / | / | / | / | /
CCC1=NN2C(=N)/C(=C\c3ccc(OCc4cc(=O)n5nc(CC)sc5n4)c(OC)c3)C(=O)N=C2S1 | 87* | 75* | 0 | 3 | 44* | 51* | -8 | 3 | 15 | 0
C=CCn1c(SC(F)F)nc2scc(-c3ccco3)c2c1=O | 3 | -5 | 6 | 4 | 1 | / | / | / | / | /
COc1cc2c(cc1NC(=O)c1ccc(C)c([N+](=O)[O-])c1)oc1ccccc12 | 14 | -3 | 0 | 0 | -2 | / | / | / | / | /
O=C(CSc1nc2ccccc2n1Cc1ccccc1Cl)N/N=C/c1ccccc1C(=O)O | -7 | -13 | 2 | 2 | 17 | / | / | / | / | /
